These results are taken from ChEMBL document CHEMBL3603803, “Design and synthesis of dithiocarbamate linked β-carboline derivatives: DNA topoisomerase II inhibition with DNA binding and apoptosis inducing ability” (Bioorg Med Chem, 2015).

SMILES strings stand for the structures. Activity calls are given as the source filed them. The calls are words filed in the database; no cut-off is given here.

As usually defined, the IC50 is the point on the concentration scale where inhibition reaches its midpoint. A low value points to higher potency.

One test concerns A549. In words: Cytotoxicity against human A549 cells after 48 hrs by MTT assay. The format is functional, cell-based. As to conditions: A549, 48 h. In a few lines:
(§1)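 Human cancer cell lines (A549 lung, MCF-7 breast, DU-145 prostate, HeLa cervical) exposed to compounds for 48 h; 50% inhibitory concentration derived, average of three individual experiments; doxorubicin reference agent.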

For another test, the system named is MCF7. As to the kind of experiment: Cytotoxicity against human MCF7 cells after 48 hrs by MTT assay. The format is functional, cell-based. As to conditions: MCF7, 48 h. Summed up:
as §1
(In general: Tetrazolium assays rely on reduction of a dye to a coloured formazan, in cell work by metabolically active cells.)

A further test relates to DU-145. In words: Cytotoxicity against human DU145 cells after 48 hrs by MTT assay. The class given is functional, cell-based. As to conditions: DU-145, 48 h. In a few lines:
as §1

The next test deals with HeLa. As to the kind of experiment: Cytotoxicity against human HeLa cells after 48 hrs by MTT assay. The format is functional, cell-based. Summed up: as §1
The target of test [1] is DNA topoisomerase II (Homo sapiens) (UniProt P11388+Q02880). In words: Interfacial poisoning activity at DNA-topoisomerase 2 (unknown origin) using catenated kDNA as substrate assessed as linear DNA formation at 1 to 100 uM after 30 mins by agarose gel electrophoresis. The class given is protein assay. Summed up:
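Catenated DNA incubated with topo II and compound at 1, 10 and 100 µM; gel products scored for linear DNA (poison type) versus nicked circular/relaxed DNA retained in wells (catalytic inhibitor type); etoposide at 1, 10, 100 µM as control.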

In the case of `Cn1c2ccccc2c2cc(CN)nc(-c3ccc(F)cc3)c21`, the IC50 stood at 19.5 µM in the test with A549, 16.6 µM in the test with MCF7, 10 µM in the test with DU-145 and 20.5 µM in the test with HeLa.
On to `Cn1c2ccccc2c2cc(CNC(=S)SCc3ccccc3)nc(-c3ccc(F)cc3)c21`, for which the half-maximal inhibitory concentration (IC50) turned out to be 6.76 µM in the test on A549, 2.75 µM with MCF7, 4.78 µM in the test with DU-145 and 3.16 µM with HeLa.
In the case of `C=CCSC(=S)NCc1cc2c([nH]c3ccccc32)c(-c2ccc(C(F)(F)F)cc2)n1`, the IC50 was found to be 18.6 µM in the test on A549, 10.9 µM in the test with MCF7, 7.76 µM in the test with DU-145 and 10.6 µM in the test with HeLa.
As to `COc1cc(-c2nc(CNC(=S)SCc3ccccc3)cc3c2[nH]c2ccccc23)cc(OC)c1OC`, the concentration for half-maximal inhibition (IC50) is 27.5 µM with A549, 25.8 µM with MCF7, 17.3 µM in the test with DU-145 and 14.5 µM in the test with HeLa.
The corresponding values for `COc1cc(-c2nc(CNC(=S)SC)cc3c2[nH]c2ccccc23)cc(OC)c1OC` are 8.12 µM, 8.91 µM, 5.62 µM and 11.3 µM.
For `NCc1cc2c([nH]c3ccccc32)c(-c2ccc(C(F)(F)F)cc2)n1` the same measures were 15.8 µM, 12 µM, 9.12 µM and 15.8 µM.
For `COc1cc(-c2nc(CN)cc3c2[nH]c2ccccc23)cc(OC)c1OC`, the IC50 in the test on A549 was 15.1 µM; in the test on MCF7 it was 18.6 µM; in the test with DU-145 it was 18.3 µM; in the test on HeLa, 21.7 µM.
On to `Fc1ccc(-c2nc(CNC(=S)SCc3ccccc3)cc3c2[nH]c2ccccc23)cc1`, for which the IC50 in the test with A549 came out at 39.8 µM; in the test with MCF7, 7.41 µM; with DU-145, 3.71 µM; with HeLa it was 3.81 µM.
On to `COc1cc([C@@H]2c3cc4c(cc3[C@@H](O[C@@H]3O[C@@H]5CO[C@@H](C)O[C@H]5[C@H](O)[C@H]3O)[C@H]3COC(=O)[C@H]23)OCO4)cc(OC)c1O`, for which, in test [1], the outcome was Active.
With `C=CCSC(=S)NCc1cc2c3ccccc3n(C)c2c(-c2ccc(OC)cc2)n1`, the IC50 with A549 was 10 µM; with MCF7, 3.2 µM; in the test with DU-145 it was 2.5 µM; in the test with HeLa, 8.3 µM.
The corresponding values for `Cn1c2ccccc2c2cc(CN)nc(-c3ccc(C(F)(F)F)cc3)c21` are 19.2 µM, 11.7 µM, 7.76 µM and 15.1 µM.
`CSC(=S)NCc1cc2c3ccccc3n(C)c2c(-c2ccc(F)cc2)n1`: the IC50 in the test with A549 turned out to be 5.62 µM; in the test with MCF7, 1.86 µM; in the test on DU-145, 1.45 µM; with HeLa, 2.39 µM.
In the case of `COc1cccc2c1C(=O)c1c(O)c3c(c(O)c1C2=O)C[C@@](O)(C(=O)CO)C[C@@H]3O[C@H]1C[C@H](N)[C@H](O)[C@H](C)O1` [DOXORUBICIN], the IC50 in the test on A549 amounted to 1.58 µM; in the test with MCF7, 0.96 µM; in the test with DU-145, 1.38 µM; in the test with HeLa, 2.63 µM.
The corresponding values for `CSC(=S)NCc1cc2c([nH]c3ccccc32)c(-c2ccc(C(F)(F)F)cc2)n1` are 16.9 µM, 15.8 µM, 9.54 µM and 12.6 µM.
`C=CCSC(=S)NCc1cc2c3ccccc3n(C)c2c(-c2ccc(C(F)(F)F)cc2)n1`: the IC50 in the test with A549 came to 4.26 µM; in the test on MCF7, 4.78 µM; in the test with DU-145 it was 1.99 µM; in the test on HeLa, 4.67 µM.
`Cn1c2ccccc2c2cc(CNC(=S)SCc3ccccc3)nc(-c3ccc(C(F)(F)F)cc3)c21`: the IC50 in the test on A549 turned out to be 5.12 µM; with MCF7, 4.31 µM; in the test with DU-145, 2.08 µM; in the test on HeLa, 4.78 µM.
The corresponding values for `NCc1cc2c([nH]c3ccccc32)c(-c2ccc(F)cc2)n1` are 21.1 µM, 17.9 µM, 13.8 µM and 22.5 µM.
The corresponding values for `C=CCSC(=S)NCc1cc2c([nH]c3ccccc32)c(-c2ccc(OC)cc2)n1` are 51.4 µM, 38.8 µM, 46.7 µM and 59.1 µM.
Consider `COc1cc(-c2nc(CN)cc3c4ccccc4n(C)c23)cc(OC)c1OC`, for which the IC50 was 18.2 µM in the test on A549, 15.1 µM with MCF7, 14.8 µM with DU-145 and 19.9 µM with HeLa.
The corresponding values for `COc1ccc(-c2nc(CN)cc3c2[nH]c2ccccc23)cc1` are 17.8 µM, 18.9 µM, 17.4 µM and 18.6 µM.
With `C=CCSC(=S)NCc1cc2c([nH]c3ccccc32)c(-c2cc(OC)c(OC)c(OC)c2)n1`, the IC50 with A549 stood at 12.8 µM; in the test with MCF7 it was 15.8 µM; in the test on DU-145 it was 13.8 µM; with HeLa it was 23.2 µM.
Regarding `COc1ccc(-c2nc(CNC(=S)SC)cc3c2[nH]c2ccccc23)cc1`, the IC50 in the test with A549 came out at 7.94 µM; in the test with MCF7, 8.51 µM; in the test with DU-145 it was 1.14 µM; in the test on HeLa, 7.78 µM.
As for `COc1cc(-c2nc(CNC(=S)SCc3ccccc3)cc3c4ccccc4n(C)c23)cc(OC)c1OC`, the IC50 came to 14.1 µM in the test with A549, 13.9 µM with MCF7, 10.6 µM in the test with DU-145 and 12.3 µM with HeLa.
Regarding `C=CCSC(=S)NCc1cc2c3ccccc3n(C)c2c(-c2ccc(F)cc2)n1`, the IC50 is 6.02 µM in the test on A549, 3.01 µM in the test on MCF7, 2.88 µM in the test on DU-145 and 2.57 µM in the test on HeLa.
The corresponding values for `COc1ccc(-c2nc(CNC(=S)SCc3ccccc3)cc3c2[nH]c2ccccc23)cc1` are 17.7 µM, 10 µM, 13.8 µM and 24.1 µM.
Consider `COc1ccc(-c2nc(CNC(=S)SCc3ccccc3)cc3c4ccccc4n(C)c23)cc1`, for which the IC50 in the test on A549 was determined as 9.12 µM; in the test on MCF7 it was 3.36 µM; with DU-145 it was 6.91 µM; in the test with HeLa, 13.8 µM.
For the compound `COc1cc(-c2nc(CNC(=S)SC)cc3c4ccccc4n(C)c23)cc(OC)c1OC`, the IC50 in the test with A549 came out at 12.5 µM; in the test on MCF7, 15.2 µM; with DU-145, 6.16 µM; in the test with HeLa it was 16.9 µM.
In the case of `COc1ccc(-c2nc(CNC(=S)SC)cc3c4ccccc4n(C)c23)cc1`, the IC50 stood at 5.12 µM in the test with A549, 1.51 µM in the test on MCF7, 1.41 µM with DU-145 and 2.57 µM in the test on HeLa.
The corresponding values for `C=CCSC(=S)NCc1cc2c([nH]c3ccccc32)c(-c2ccc(F)cc2)n1` are 16.7 µM, 6.6 µM, 3.98 µM and 4.46 µM.
The corresponding values for `FC(F)(F)c1ccc(-c2nc(CNC(=S)SCc3ccccc3)cc3c2[nH]c2ccccc23)cc1` are 9.33 µM, 12.3 µM, 5.88 µM and 3.98 µM.
As to `C=CCSC(=S)NCc1cc2c3ccccc3n(C)c2c(-c2cc(OC)c(OC)c(OC)c2)n1`, the IC50 in the test with A549 turned out to be 18.1 µM; with MCF7, 20.6 µM; in the test on DU-145, 19.4 µM; with HeLa, 19.9 µM.
For `COc1ccc(-c2nc(CN)cc3c4ccccc4n(C)c23)cc1` the same measures were 20.1 µM, 16.6 µM, 12.8 µM and 14.8 µM.
